Test results reported in ChEMBL document CHEMBL6134766, “Design, synthesis, and evaluation of benzhydrylpiperazine-based novel dual COX-2/5-LOX inhibitors with anti-inflammatory and anti-cancer activity” (RSC Med Chem, 2025).
Where a name gives a salt, the structure may show the parent alone. The source made the active and inactive calls. The rule behind the calls is not given here.

Tests used:
[1] = biological target: T1, Prostaglandin G/H synthase 1 (Ovis aries, UniProt P05979); experiment: Inhibition of ovine COX-1 using arachidonic acid as substrate in presence of hemin by TMPD reagent-based colorimetry
T1 sequence (P05979 whole entry): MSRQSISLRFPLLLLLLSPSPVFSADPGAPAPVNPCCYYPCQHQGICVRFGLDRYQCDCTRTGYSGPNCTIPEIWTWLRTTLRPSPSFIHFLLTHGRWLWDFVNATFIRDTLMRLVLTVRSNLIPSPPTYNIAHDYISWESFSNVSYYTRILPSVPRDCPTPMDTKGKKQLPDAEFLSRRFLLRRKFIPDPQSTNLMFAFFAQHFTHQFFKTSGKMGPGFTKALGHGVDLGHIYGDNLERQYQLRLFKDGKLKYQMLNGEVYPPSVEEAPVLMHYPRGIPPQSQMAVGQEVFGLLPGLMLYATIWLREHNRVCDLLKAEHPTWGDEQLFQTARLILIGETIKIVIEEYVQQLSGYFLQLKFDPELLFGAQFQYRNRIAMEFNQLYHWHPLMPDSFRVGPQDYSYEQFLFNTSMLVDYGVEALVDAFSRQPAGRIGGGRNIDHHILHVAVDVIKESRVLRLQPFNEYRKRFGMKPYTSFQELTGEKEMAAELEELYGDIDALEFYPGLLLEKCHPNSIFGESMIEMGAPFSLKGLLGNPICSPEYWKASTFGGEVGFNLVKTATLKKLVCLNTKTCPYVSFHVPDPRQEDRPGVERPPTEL

[2] = biological target: T2, Polyunsaturated fatty acid 5-lipoxygenase (Homo sapiens, UniProt P09917); experiment: Inhibition of 5-LOX (unknown origin) using arachidonic acid as substrate preincubated for 5 mins followed by substrate addition measured after 10 mins by spectrophotometry
T2 sequence (P09917 whole entry): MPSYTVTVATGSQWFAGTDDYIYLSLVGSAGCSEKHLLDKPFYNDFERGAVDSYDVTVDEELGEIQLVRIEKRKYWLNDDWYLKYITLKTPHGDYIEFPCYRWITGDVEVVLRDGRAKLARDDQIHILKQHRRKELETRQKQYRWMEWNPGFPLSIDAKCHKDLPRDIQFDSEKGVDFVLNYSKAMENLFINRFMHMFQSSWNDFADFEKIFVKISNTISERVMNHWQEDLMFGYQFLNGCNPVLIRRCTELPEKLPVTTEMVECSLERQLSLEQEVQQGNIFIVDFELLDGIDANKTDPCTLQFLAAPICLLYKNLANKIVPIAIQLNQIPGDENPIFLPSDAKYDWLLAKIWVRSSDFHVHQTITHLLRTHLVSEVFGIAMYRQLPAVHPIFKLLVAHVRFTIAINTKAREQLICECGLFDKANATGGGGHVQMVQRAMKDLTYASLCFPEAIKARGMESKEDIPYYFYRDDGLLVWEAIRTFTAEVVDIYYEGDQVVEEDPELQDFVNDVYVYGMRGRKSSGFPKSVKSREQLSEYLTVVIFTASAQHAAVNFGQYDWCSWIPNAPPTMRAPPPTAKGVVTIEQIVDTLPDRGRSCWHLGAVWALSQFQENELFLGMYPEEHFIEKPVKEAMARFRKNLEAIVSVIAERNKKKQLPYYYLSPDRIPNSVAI

[3] = test system: A549; experiment: Cytotoxicity against human A549 cells assessed as growth inhibition incubated for 48 hrs by SRB assay; settings: A549, 48 h
[4] = test system: COLO 205; experiment: Cytotoxicity against human COLO 205 cells assessed as growth inhibition incubated for 48 hrs by SRB assay; settings: COLO 205, 48 h
[5] = test system: MIA PaCa-2; experiment: Cytotoxicity against human MIA PaCa-2 cells assessed as growth inhibition incubated for 48 hrs by SRB assay; settings: MIA PaCa-2, 48 h
[6] = test system: Rattus norvegicus; experiment: Anti-inflammatory activity in arachidonic acid-induced paw edema Wistar rat model assessed as swelling thickness of paw at 10 mg/kg, po measured after 1 hr by digital vernier caliper (reference value: 6.51 +/- 0.37 millimeter); type: functional
[7] = test system: Rattus norvegicus; experiment: Anti-inflammatory activity in arachidonic acid-induced paw edema Wistar rat model assessed as protection against swelling thickness of paw at 10 mg/kg, po measured after 1 hr by digital vernier caliper (reference value: 0 %); type: functional
[8] = test system: Rattus norvegicus; experiment: Cardio-protective activity in ISO-treated Wistar rat assessed as decrease in serum LDH level at 10 mg/kg, po; type: functional, organism-based
Summary of the method: (§1)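 Rats (n = 6/group) given ISO 100 mg kg−1 s.c., then oral test compound in 0.3% CMC; vehicle controls. Retro-orbital blood, serum separated at 4000 rpm, 4 °C, 10 min; LDH and CK-MB by commercial kits; mean ± SD.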

[9] = test system: Rattus norvegicus; experiment: Cardio-protective activity in ISO-treated Wistar rat assessed as decrease in serum CK-MB level at 10 mg/kg, po; type: functional, organism-based; summary of the method: as §1

SMILES | IC50 [1] | IC50 [2] | other results
Fc1ccc(-c2nnc(CN3CCN(C(c4ccccc4)c4ccc(Cl)cc4)CC3)o2)c(F)c1 (configuration not stated) | 34.8 µM | 9.33 µM | –
COc1cccc(-c2nnc(CN3CCN(C(c4ccccc4)c4ccc(Cl)cc4)CC3)o2)c1 (configuration not stated) | 36.3 µM | 15.3 µM | –
Oc1ccc(-c2nnc(CN3CCN(C(c4ccccc4)c4ccc(Cl)cc4)CC3)o2)cc1 (configuration not stated) | 36.3 µM | 10.8 µM | –
Clc1ccc(C(c2ccccc2)N2CCN(Cc3nnc(-c4cccc(Cl)c4)o3)CC2)cc1 (configuration not stated) | 32 µM | 16.2 µM | –
Fc1ccc(-c2nnc(CN3CCN(C(c4ccccc4)c4ccc(Cl)cc4)CC3)o2)cc1 (configuration not stated) | 34.2 µM | 11.6 µM | –
Clc1ccc(C(c2ccccc2)N2CCN(Cc3nnc(-c4ccccc4)o3)CC2)cc1 (configuration not stated) | 38.4 µM | 9.81 µM | –
Oc1cccc(-c2nnc(CN3CCN(C(c4ccccc4)c4ccc(Cl)cc4)CC3)o2)c1 (configuration not stated) | 36.3 µM | 20.3 µM | –
COc1ccc(-c2nnc(CN3CCN(C(c4ccccc4)c4ccc(Cl)cc4)CC3)o2)cc1 (configuration not stated) | 34.5 µM | 10.3 µM | –
Cc1ccc(-c2nnc(CN3CCN(C(c4ccccc4)c4ccc(Cl)cc4)CC3)o2)cc1 (configuration not stated) | 32.1 µM | 18.1 µM | –
Fc1cc(F)c(-c2nnc(CN3CCN(C(c4ccccc4)c4ccc(Cl)cc4)CC3)o2)cc1F (configuration not stated) | 32.7 µM | 19.9 µM | –
O=[N+]([O-])c1cc(-c2nnc(CN3CCN(C(c4ccccc4)c4ccc(Cl)cc4)CC3)o2)cc([N+](=O)[O-])c1 (configuration not stated) | 37.7 µM | 18 µM | –
COc1cccc2c1C(=O)c1c(O)c3c(c(O)c1C2=O)C[C@@](O)(C(=O)CO)C[C@@H]3O[C@H]1C[C@H](N)[C@H](O)[C@H](C)O1 [DOXORUBICIN HYDROCHLORIDE] | – | – | GI50 [3]: 77 nM; GI50 [4]: 100 nM; GI50 [5]: 2 nM
Cc1ccc(-c2cc(C(F)(F)F)nn2-c2ccc(S(N)(=O)=O)cc2)cc1 [CELECOXIB] | – | – | Activity [6]: 1.79 mm; Activity [7]: 72.59%; Activity [8]: inactive; Activity [9]: inactive
O=[N+]([O-])c1cc(-c2nnc(CN3CCN(C(c4ccccc4)c4ccc(Cl)cc4)CC3)o2)ccc1Cl (configuration not stated) | 38.5 µM | 11.2 µM | –
CC(c1cc2ccccc2s1)N(O)C(N)=O (configuration not stated) [ZILEUTON] | – | – | Activity [6]: 3.39 mm; Activity [7]: 47.95%

The next lines start with results.

IC50 [1] | IC50 [2] | SMILES | other results
27 µM | 13.7 µM | FC(F)(F)c1ccc(-c2nnc(CN3CCN(C(c4ccccc4)c4ccc(Cl)cc4)CC3)o2)cc1 (configuration not stated) | –
25.5 µM | 13.5 µM | N#Cc1ccc(-c2nnc(CN3CCN(C(c4ccccc4)c4ccc(Cl)cc4)CC3)o2)cc1 (configuration not stated) | –
27.9 µM | 9.4 µM | FC(F)(F)Oc1ccc(-c2nnc(CN3CCN(C(c4ccccc4)c4ccc(Cl)cc4)CC3)o2)cc1 (configuration not stated) | –
29.9 µM | 13.5 µM | O=[N+]([O-])c1ccccc1-c1nnc(CN2CCN(C(c3ccccc3)c3ccc(Cl)cc3)CC2)o1 (configuration not stated) | –
23 µM | 15 µM | N#Cc1cccc(-c2nnc(CN3CCN(C(c4ccccc4)c4ccc(Cl)cc4)CC3)o2)c1 (configuration not stated) | –
30.3 µM | 14.4 µM | Clc1ccc(C(c2ccccc2)N2CCN(Cc3nnc(-c4ccc(Cl)cc4Cl)o3)CC2)cc1 (configuration not stated) | –
30.7 µM | 9.89 µM | Cc1cccc(-c2nnc(CN3CCN(C(c4ccccc4)c4ccc(Cl)cc4)CC3)o2)c1 (configuration not stated) | –
